Legend:
[1] = Apparent permeability from basolateral to apical side of human Caco2 cells at 4 mM up to 120 mins by HPLC analysis; format: ADME, cell-based; settings: Caco-2
How it was run: (§1)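 Permeability measured across Caco-2 cell monolayers.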

Liver [2] = experiment: Toxicity in mouse assessed as effect on calcium level in liver per gram of organ at 0.4 mmol/kg, ip qd for 5 days; format: organism-based; settings: in vivo, 120 h
Kidney [3] = experiment: Toxicity in mouse assessed as effect on calcium level in kidney per gram of organ at 0.4 mmol/kg, ip qd for 5 days; format: organism-based; settings: in vivo, 120 h
[4] = Detoxification activity against lead-induced toxicity in mouse assessed as reduction lead level in feces at 0.4 mmol/kg, ip qd for 5 days measured 24 hrs last post dose by synchrotron X-ray fluorescence analysis; format: functional
How it was run: (§2)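 Lead-loaded mice were given normal saline vehicle, DL-penicillamine or NaDMS (positive controls), or test agent, each at 0.4 mmol/kg; n = 12 per group. Lead was measured in feces and urine and reported as mean ± SD µg Pb/g excrement against the NS group.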

Brain [5] = experiment: Toxicity in mouse assessed as effect on zinc level in brain per gram of organ at 0.4 mmol/kg, ip qd for 5 days; format: organism-based; settings: in vivo, 120 h
Kidney [6] = experiment: Detoxification activity against lead-induced toxicity in mouse assessed as reduction lead level in kidney per gram of organ at 0.4 mmol/kg, ip qd for 5 days measured 24 hrs last post dose by synchrotron X-ray fluorescence analysis; format: functional
How it was run: (§3)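 Lead-loaded mice were given normal saline vehicle (negative control) or test agent at 0.2, 0.4 or 0.6 mmol/kg. Lead was measured in liver, kidney, left femur and brain and reported as mean ± SD µg Pb/g organ against the NS group.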

Brain [7] = experiment: Toxicity in mouse assessed as effect on iron level in brain per gram of organ at 0.4 mmol/kg, ip qd for 5 days; format: organism-based; settings: in vivo, 120 h
Caco-2 = experiment: Efflux ratio of permeability […] in human Caco2 cells at 4 mM up to 120 mins by HPLC analysis; format: ADME, cell-based; settings: caco-2, 2 h, 4000 µM; how it was run: as §1
Kidney [8] = experiment: Toxicity in mouse assessed as effect on copper level in kidney per gram of organ at 0.4 mmol/kg, ip qd for 5 days; format: organism-based; settings: in vivo, 120 h
Brain [9] = experiment: Toxicity in mouse assessed as effect on copper level in brain per gram of organ at 0.4 mmol/kg, ip qd for 5 days; format: organism-based; settings: in vivo, 120 h
Brain [10] = experiment: Toxicity in mouse assessed as effect on calcium level in brain per gram of organ at 0.4 mmol/kg, ip qd for 5 days; format: organism-based; settings: in vivo, 120 h
[11] = Apparent permeability from apical to basolateral side of human Caco2 cells at 4 mM up to 120 mins by HPLC analysis; format: ADME, cell-based; settings: Caco-2; how it was run: as §1
Liver [12] = experiment: Toxicity in mouse assessed as effect on iron level in liver per gram of organ at 0.4 mmol/kg, ip qd for 5 days; format: organism-based; settings: in vivo, 120 h
Kidney [13] = experiment: Toxicity in mouse assessed as effect on zinc level in kidney per gram of organ at 0.4 mmol/kg, ip qd for 5 days; format: organism-based; settings: in vivo, 120 h
Kidney [14] = experiment: Toxicity in mouse assessed as effect on manganese level in kidney per gram of organ at 0.4 mmol/kg, ip qd for 5 days; format: organism-based; settings: in vivo, 120 h
Liver [15] = experiment: Toxicity in mouse assessed as effect on copper level in liver per gram of organ at 0.4 mmol/kg, ip qd for 5 days; format: organism-based; settings: in vivo, 120 h
Liver [16] = experiment: Detoxification activity against lead-induced toxicity in mouse assessed as reduction lead level in liver per gram of organ at 0.4 mmol/kg, ip qd for 5 days measured 24 hrs last post dose by synchrotron X-ray fluorescence analysis; format: functional; how it was run: as §3
Liver [17] = experiment: Toxicity in mouse assessed as effect on zinc level in liver per gram of organ at 0.4 mmol/kg, ip qd for 5 days; format: organism-based; settings: in vivo, 120 h
Brain [18] = experiment: Toxicity in mouse assessed as effect on manganese level in brain per gram of organ at 0.4 mmol/kg, ip qd for 5 days; format: organism-based; settings: in vivo, 120 h
Liver [19] = experiment: Toxicity in mouse assessed as effect on manganese level in liver per gram of organ at 0.4 mmol/kg, ip qd for 5 days; format: organism-based; settings: in vivo, 120 h
Brain [20] = experiment: Detoxification activity against lead-induced toxicity in mouse assessed as reduction lead level in brain per gram of organ at 0.4 mmol/kg, ip qd for 5 days measured 24 hrs last post dose by synchrotron X-ray fluorescence analysis; format: functional; how it was run: as §3
Kidney [21] = experiment: Toxicity in mouse assessed as effect on iron level in kidney per gram of organ at 0.4 mmol/kg, ip qd for 5 days; format: organism-based; settings: in vivo, 120 h
Femur = experiment: Detoxification activity against lead-induced toxicity in mouse assessed as reduction lead level in femurs per gram of organ at 0.4 mmol/kg, ip qd for 5 days measured 24 hrs last post dose by synchrotron X-ray fluorescence analysis; format: functional; how it was run: as §3
Mus musculus = experiment: Toxicity in mouse assessed as change in bodyweight at 0.4 mmol/kg, ip qd for 5 days; format: organism-based; settings: in vivo, 120 h
How it was run: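 Lead-loaded mice were given normal saline vehicle or test agent at 0.4 mmol/kg. Body weights were recorded and compared with the NS group to assess growth.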

[22] = Detoxification activity against lead-induced toxicity in mouse assessed as reduction lead level in urine at 0.4 mmol/kg, ip qd for 5 days measured 24 hrs last post dose by synchrotron X-ray fluorescence analysis; format: functional; how it was run: as §2

Row | SMILES | Activity (Liver [2]) [µg/g] | Activity (Kidney [3]) [µg/g] | Activity [4] [µg/g] | Activity (Brain [5]) [µg/g] | Activity (Kidney [6]) [µg/g] | Activity (Brain [7]) [µg/g] | Activity (Kidney [8]) [µg/g] | Activity (Brain [9]) [µg/g] | Activity (Brain [10]) [µg/g] | Activity (Liver [12]) [µg/g] | Activity (Kidney [13]) [µg/g] | Activity (Kidney [14]) [µg/g] | Activity (Liver [15]) [µg/g] | Activity (Liver [16]) [µg/g] | Activity (Liver [17]) [µg/g] | Activity (Brain [18]) [µg/g] | Activity (Liver [19]) [µg/g] | Activity (Brain [20]) [µg/g] | Activity (Femur) [µg/g] | Activity [22] [µg/g] | also measured
1 | CSCC[C@H](NC(=O)C1SC(C)(C)SC1C(=O)O)C(=O)O (stereo partly drawn) | 59.64 | 77.39 | 4.35 | 33.66 | 6.36 | 56.6 | 3.65 | 2.41 | 70.51 | 153.33 | 27.79 | 1.37 | 3.59 | 3.51 | 36.78 | 0.73 | 1.39 | 0.91 | 13.71 | 2.26 | Papp B→A at 2 h, 4000 µM [1]: 5.05 ×10⁻⁶ cm/s; Ratio (Caco-2): 3.11; Papp A→B at 2 h, 4000 µM [11]: 15.7 ×10⁻⁶ cm/s; Activity (Kidney [21]): 93.88 µg/g; Activity (Mus musculus): 30 g
2 | O=C([O-])C(S)C(S)C(=O)[O-].[Na+].[Na+] (stereo not drawn) |  |  | 4.59 |  | 6.23 |  |  |  |  |  |  |  |  | 4.75 |  |  |  | 1.72 | 14.31 | 1.79 | Papp B→A at 2 h, 4000 µM [1]: 10 ×10⁻⁶ cm/s; Ratio (Caco-2): 1.1; Papp A→B at 2 h, 4000 µM [11]: 11 ×10⁻⁶ cm/s
3 | CC1(C)SC(C(=O)O)C(C(=O)NCC(=O)O)S1 (stereo not drawn) | 60.01 | 76.17 | 4.53 | 34.31 | 6.68 | 57.03 | 3.62 | 2.5 | 71.4 | 154.3 | 27.68 | 1.31 | 3.58 | 3.29 | 36.35 | 0.74 | 1.29 | 1.39 | 20.82 | 2.07 | Activity (Kidney [21]): 94.4 µg/g; Activity (Mus musculus): 30.4 g
4 | CC1(C)SC(C(=O)O)C(C(=O)N[C@@H](Cc2ccccc2)C(=O)O)S1 (stereo partly drawn) | 60.61 | 76.76 | 4.85 | 34.51 | 6.61 | 56.31 | 3.59 | 2.59 | 69.84 | 154.97 | 27.57 | 1.43 | 3.63 | 4.6 | 36.69 | 0.75 | 1.31 | 1.11 | 16.75 | 1.72 | Activity (Kidney [21]): 94.82 µg/g; Activity (Mus musculus): 29.9 g
5 | CC1(C)SC(C(=O)O)C(C(=O)N[C@@H](CO)C(=O)O)S1 (stereo partly drawn) | 59.65 | 75.89 | 4.41 | 34.09 | 6.43 | 56.47 | 3.73 | 2.39 | 68.08 | 153.39 | 28.1 | 1.42 | 3.73 | 3.21 | 37 | 0.78 | 1.37 | 1.05 | 14.7 | 2.83 | Activity (Kidney [21]): 93.69 µg/g; Activity (Mus musculus): 31.5 g
6 | CC(C)[C@H](NC(=O)C1SC(C)(C)SC1C(=O)O)C(=O)O (stereo partly drawn) | 60.24 | 76.97 | 4.76 | 34.51 | 6.16 | 57.35 | 3.62 | 2.55 | 72 | 155.25 | 27.64 | 1.4 | 3.51 | 3.19 | 36.49 | 0.76 | 1.4 | 1.49 | 14.93 | 2.65 | Activity (Kidney [21]): 95.56 µg/g; Activity (Mus musculus): 29.9 g
7 | CC1(C)SC(C(=O)O)C(C(=O)N[C@@H](CCC(N)=O)C(=O)O)S1 (stereo partly drawn) | 59.07 | 76.93 | 4.5 | 34.68 | 6.86 | 57.66 | 3.59 | 2.64 | 71.82 | 153.02 | 28.09 | 1.33 | 3.76 | 3.07 | 37.85 | 0.69 | 1.37 | 1.02 | 14.59 | 2.89 | Activity (Kidney [21]): 94.48 µg/g; Activity (Mus musculus): 29.6 g
8 | CC(C)(S)C(N)C(=O)O (racemic) [DL-PENICILLAMINE] |  |  | 3.26 |  | 7.24 |  |  |  |  |  |  |  |  | 3.52 |  |  |  | 1.61 | 14.99 | 1.94 | Papp B→A at 2 h, 4000 µM [1]: 11.5 ×10⁻⁶ cm/s; Ratio (Caco-2): 1.14; Papp A→B at 2 h, 4000 µM [11]: 13.1 ×10⁻⁶ cm/s

— ChEMBL document CHEMBL1681713, “Lead detoxification activities and ADMET hepatotoxicities of a class of novel 5-(1-carbonyl-L-amino-acid)-2,2-dimethyl-[1,3]dithiolane-4-carboxylic acids” (Bioorg Med Chem Lett, 2011)
